# Tests used:
# Substance-P receptor [1] = biological target: T1, Substance-P receptor (Homo sapiens, UniProt P25103); assay: Antagonist activity at NK1 receptor (unknown origin)
# Substance-P receptor [2] = biological target: T1, Substance-P receptor; assay: Displacement of [3H]SP from human recombinant NK1 receptor expressed in CHO cells after 40 mins by scintillation counting analysis; format: cell-based
# Method in brief: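 Membranes from hNK1-CHO cells (8 µg protein) with [3H]-SP 0.5 nM in HEPES pH 7.4, 3 mM MnCl2, 0.02% BSA. Compound 1 pM–1 µM final, 40 min at room temperature. Nonspecific binding with 1 µM SP. Filtration through PEI-soaked GF/B filters, scintillation counting. IC50 fitted with slope fixed at unity, converted to Ki by Cheng-Prusoff; duplicates.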
# [3] = Volume of distribution at steady state in rat at 0.5 mg/kg, iv and 1 mg/kg, po; format: ADME, organism-based; details: in vivo, read-out: Vdss
# Method in brief: (§1)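 Rat and dog pharmacokinetics derived from plasma concentrations after 0.5 mg/kg i.v. and 1 mg/kg oral dosing.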
# [4] = Volume of distribution at steady state in dog at 0.5 mg/kg, iv and 1 mg/kg, po; format: ADME, organism-based, Canis lupus familiaris; details: in vivo, read-out: Vdss; method in brief: as §1
# [5] = Oral bioavailability in dog at 1 mg/kg; format: ADME, organism-based, Canis lupus familiaris; details: in vivo; method in brief: as §1
# Substance-P receptor [6] = biological target: T1, Substance-P receptor; details: CHO
# [7] = Half life in rat at 0.5 mg/kg, iv and 1 mg/kg, po; format: ADME, organism-based; details: in vivo; method in brief: as §1
# [8] = Plasma clearance in rat at 0.5 mg/kg, iv and 1 mg/kg, po; format: ADME, organism-based; method in brief: as §1
# [9] = Plasma clearance in dog at 0.5 mg/kg, iv and 1 mg/kg, po; format: ADME, organism-based, Canis lupus familiaris; method in brief: as §1
# [10] = Ratio of drug uptake in brain to plasma in rat at 1 mg/kg, iv after 5 mins; format: ADME, organism-based; set-up: dose 1 mg/kg, route intravenous; details: read-out: BPR
# Method in brief: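 Rat brain and plasma levels measured 5 min after 1 mg/kg i.v. dose; brain/plasma ratio calculated.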
# [11] = Oral bioavailability in rat at 1 mg/kg; format: ADME, organism-based; details: in vivo; method in brief: as §1
# [12] = Half life in dog at 0.5 mg/kg, iv and 1 mg/kg, po; format: ADME, organism-based, Canis lupus familiaris; details: in vivo; method in brief: as §1
# Substance-P receptor [13] = biological target: Substance-P receptor (Meriones unguiculatus, UniProt Q5DUB1); assay: Displacement of [3H]GR205171 from Mongolian gerbil brain NK1 receptor after 60 mins by scintillation counting analysis
# Method in brief: (§2)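 Brain membranes used: gerbil cortex/striatum (0.055 mg protein) or marmoset striatum (0.080 mg). Radioligand [3H]-GR205171 0.2 nM, compound 1 pM–1 µM final, in HEPES pH 7.4, MnCl2, BSA plus protease inhibitors. Incubation 60 min at room temperature; nonspecific binding with 1 µM GR205171. Filtration on GF/C, scintillation counting; LIGAND fit, duplicates.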
# Meriones unguiculatus [14] = assay: Inhibition of GR73632-induced tapping behavior in po dosed Mongolian gerbil foot tapping model administered 1 to 24 hrs prior to GR73632 challenge; format: functional, organism-based
# Method in brief: (§3)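 Male gerbils (50–70 g) dosed orally (10 ml/kg) in 0.5% methocel with 5% DMSO, 1, 4, 8 or 24 h before icv GR73632 (3 pmol/5 µl) given under brief isoflurane. Hind foot tapping timed for 3 min; ≥7 animals per treatment.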
# Meriones unguiculatus [15] = assay: Inhibition of GR73632-induced tapping behavior in sc dosed Mongolian gerbil foot tapping model administered 1 hr prior to GR73632 challenge; format: functional; details: read-out: ID50
# [16] = Drug uptake in Mongolian gerbil brain at 1 mg/kg, po; format: ADME, organism-based, Meriones unguiculatus; set-up: dose 1 mg/kg, route oral; details: in vivo
# Method in brief: (§4)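 Gerbils given 1 mg/kg orally; total brain concentration and brain/plasma ratio determined.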
# Callithrix jacchus [17] = assay: Anxiolytic activity in marmoset human threat test model assessed as reduction in number of postures at 1 mg/kg, po preincubated for 1 hr followed by compound wash out for 3 days relative to vehicle-treated control; format: functional; set-up: scale not given: the % may be the effect or the level left
# Method in brief: (§5)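 Marmosets, both sexes, >2 years, 300–500 g, preselected for ≥10 postures in 2 min. Oral dosing 0.3–10 mg/kg (1 ml/kg) in 0.5% methocel with 1% DMSO, 1 h before a human-observer threat test. Blind random crossover, ≥3 day washout, 4–7 animals. Postures counted; paired t-test against matched vehicle.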
# Callithrix jacchus [18] = assay: Anxiolytic activity in po dosed marmoset human threat test model assessed as reduction in number of postures preincubated for 1 hr followed by compound wash out for 3 days; format: functional, organism-based; method in brief: as §5
# Meriones unguiculatus [19] = assay: Inhibition of GR73632-induced tapping behavior in po dosed Mongolian gerbil foot tapping model administered 4 hrs prior to GR73632 challenge; format: functional; details: read-out: ID50 (the source's name); method in brief: as §3
# [20] = Inhibition of sigma2 receptor (unknown origin); set-up: species or system Homo sapiens
# [21] = biological target: Sigma non-opioid intracellular receptor 1 (Homo sapiens, UniProt Q99720); assay: Inhibition of sigma1 receptor (unknown origin)
# [22] = Inhibition of sodium channel site2 (unknown origin); set-up: species or system Homo sapiens
# Meriones unguiculatus [23] = assay: Inhibition of GR73632-induced tapping behavior in po dosed Mongolian gerbil foot tapping model administered 8 hrs prior to GR73632 challenge; format: functional; details: read-out: ID50 (the source's name); method in brief: as §3
# Callithrix jacchus [24] = assay: Anxiolytic activity in marmoset human threat test model assessed as reduction in number of postures at 0.3 mg/kg, po preincubated for 1 hr followed by compound wash out for 3 days relative to vehicle-treated control; format: functional; set-up: scale not given: the % may be the effect or the level left; method in brief: as §5
# Meriones unguiculatus [25] = assay: Ex vivo NK1 receptor occupancy in Mongolian gerbil striatum assessed as inhibition of [3H]-GR205171 binding at 0.1 mg/kg, po by autoradiography; format: functional
# Method in brief: (§6)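 Gerbils dosed orally (0.1–1 mg/kg) 1 h before, killed after social interaction testing. Unwashed 12 µm coronal sections incubated 10 min with 0.3 nM [3H]-GR205171; nonspecific binding with 100 nM GR205171. Imaging-plate exposure 10 days. Occupancy = 100% minus specific binding ratio treated/vehicle in striatum; 3 animals per group.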
# Meriones unguiculatus [26] = assay: Antidepressant activity in Mongolian gerbil assessed as increase in social interaction time at 0.1 mg/kg, po after 1 hr (reference value: 21.2 +/- 2.9 secs); format: functional
# Meriones unguiculatus [27] = assay: Antidepressant activity in Mongolian gerbil assessed as increase in social interaction time at 1 mg/kg, po after 1 hr (reference value: 21.2 +/- 2.9 secs); format: functional
# Meriones unguiculatus [28] = assay: Ex vivo NK1 receptor occupancy in Mongolian gerbil striatum assessed as inhibition of [3H]-GR205171 binding at 0.3 mg/kg, po by autoradiography; format: functional; method in brief: as §6
# Meriones unguiculatus [29] = assay: Inhibition of GR73632-induced tapping behavior in po dosed Mongolian gerbil foot tapping model administered 24 hrs prior to GR73632 challenge; format: functional; details: read-out: ID50 (the source's name); method in brief: as §3
# Meriones unguiculatus [30] = assay: Inhibition of GR73632-induced tapping behavior in po dosed Mongolian gerbil foot tapping model administered 1 hr prior to GR73632 challenge; format: functional; details: read-out: ID50 (the source's name); method in brief: as §3
# Callithrix jacchus [31] = assay: Anxiolytic activity in marmoset human threat test model assessed as reduction in number of postures at 3 mg/kg, po preincubated for 1 hr followed by compound wash out for 3 days relative to vehicle-treated control; format: functional; set-up: scale not given: the % may be the effect or the level left; method in brief: as §5
# Meriones unguiculatus [32] = assay: Antidepressant activity in Mongolian gerbil assessed as increase in social interaction time at 0.3 mg/kg, po after 1 hr (reference value: 21.2 +/- 2.9 secs); format: functional
# Callithrix jacchus [33] = assay: Anxiolytic activity in marmoset human threat test model assessed as reduction in number of postures at 10 mg/kg, po preincubated for 1 hr followed by compound wash out for 3 days relative to vehicle-treated control; format: functional; set-up: scale not given: the % may be the effect or the level left; method in brief: as §5
# Meriones unguiculatus [34] = assay: Antidepressant activity in po dosed Mongolian gerbil assessed as increase in social interaction time after 1 hr; format: functional, organism-based
# Meriones unguiculatus [35] = assay: Toxicity in Mongolian gerbil assessed as locomotor activity at 0.1 to 1 mg/kg, po after 1 hr; format: organism-based; set-up: dose 0.1-1 mg/kg, route oral; details: in vivo
# [36] = Displacement of [3H]GR205171 from marmoset cerebral striatum NK1 receptor after 60 mins by scintillation counting analysis; set-up: species or system Callithrix jacchus; method in brief: as §2
# Meriones unguiculatus [37] = assay: Ex vivo NK1 receptor occupancy in Mongolian gerbil striatum assessed as inhibition of [3H]-GR205171 binding at 1 mg/kg, po by autoradiography; format: functional; method in brief: as §6
# [38] = biological target: Platelet-activating factor receptor (Homo sapiens, UniProt P25105); assay: Inhibition of platelet activating factor receptor (unknown origin)
# [39] = Ratio of drug uptake in brain to plasma in Mongolian gerbil at 1 mg/kg, po; format: ADME, organism-based, Meriones unguiculatus; set-up: dose 1 mg/kg, route oral; method in brief: as §4
# T1 sequence (P25103 whole entry): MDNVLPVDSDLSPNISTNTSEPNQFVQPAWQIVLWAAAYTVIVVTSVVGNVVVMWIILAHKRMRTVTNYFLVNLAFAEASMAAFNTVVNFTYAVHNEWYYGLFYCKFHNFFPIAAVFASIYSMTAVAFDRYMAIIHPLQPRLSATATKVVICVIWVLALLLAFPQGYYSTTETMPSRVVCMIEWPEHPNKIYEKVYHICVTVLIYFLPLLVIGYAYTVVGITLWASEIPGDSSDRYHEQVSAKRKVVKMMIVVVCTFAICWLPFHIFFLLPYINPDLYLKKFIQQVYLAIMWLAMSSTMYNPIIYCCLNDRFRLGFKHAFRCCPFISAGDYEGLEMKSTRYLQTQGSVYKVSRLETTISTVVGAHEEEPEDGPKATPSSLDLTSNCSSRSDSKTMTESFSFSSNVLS
# Substance-P receptor (Meriones unguiculatus, UniProt Q5DUB1), sequence (Q5DUB1 whole entry): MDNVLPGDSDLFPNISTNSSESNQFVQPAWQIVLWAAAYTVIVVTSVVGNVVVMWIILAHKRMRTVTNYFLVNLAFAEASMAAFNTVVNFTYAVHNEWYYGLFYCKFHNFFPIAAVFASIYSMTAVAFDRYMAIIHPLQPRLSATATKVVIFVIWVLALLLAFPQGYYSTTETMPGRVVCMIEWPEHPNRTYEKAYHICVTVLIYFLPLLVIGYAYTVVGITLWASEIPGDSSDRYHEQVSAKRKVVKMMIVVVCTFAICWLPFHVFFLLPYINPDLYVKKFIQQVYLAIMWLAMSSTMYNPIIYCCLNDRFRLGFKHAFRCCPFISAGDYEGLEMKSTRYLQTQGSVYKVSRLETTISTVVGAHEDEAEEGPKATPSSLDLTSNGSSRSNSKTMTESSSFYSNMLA
# Platelet-activating factor receptor, sequence (P25105 whole entry): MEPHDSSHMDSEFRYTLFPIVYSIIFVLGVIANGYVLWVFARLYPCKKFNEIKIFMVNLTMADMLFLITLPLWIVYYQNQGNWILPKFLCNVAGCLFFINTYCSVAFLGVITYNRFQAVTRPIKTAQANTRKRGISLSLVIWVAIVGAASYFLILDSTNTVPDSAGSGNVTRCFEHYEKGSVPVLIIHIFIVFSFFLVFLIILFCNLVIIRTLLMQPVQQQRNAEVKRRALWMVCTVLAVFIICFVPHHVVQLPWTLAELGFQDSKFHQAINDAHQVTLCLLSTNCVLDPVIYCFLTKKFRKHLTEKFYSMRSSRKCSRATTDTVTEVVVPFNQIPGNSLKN
# Sigma non-opioid intracellular receptor 1, sequence (Q99720 whole entry): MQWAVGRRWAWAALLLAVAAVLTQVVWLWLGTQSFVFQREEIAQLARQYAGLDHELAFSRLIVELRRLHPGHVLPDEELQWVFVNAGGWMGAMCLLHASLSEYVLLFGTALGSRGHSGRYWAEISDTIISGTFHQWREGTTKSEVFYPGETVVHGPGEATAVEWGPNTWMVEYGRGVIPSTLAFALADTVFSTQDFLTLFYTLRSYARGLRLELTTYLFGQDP
structure (smiles),measurement,setting,value
COc1ccccc1CN1CN2CCCC1C2c1ccccc1 (configuration not stated),IC50,Substance-P receptor [1],0.61 nM
Cc1cc(F)ccc1[C@H]1C[C@H](N2CCN3C(=O)CC[C@@H]3C2)CCN1C(=O)N(C)[C@H](C)c1cc(C(F)(F)F)cc(C(F)(F)F)c1,Ki,Substance-P receptor [2],0.138 nM
Cc1cc(F)ccc1[C@H]1C[C@@H](N2CCN3C(=O)CC[C@@H]3C2)CCN1C(=O)N(C)[C@H](C)c1cc(C(F)(F)F)cc(C(F)(F)F)c1,Ki,Substance-P receptor [2],0.2 nM
Cc1cc(F)ccc1[C@H]1C[C@H](N2CCN3C(=O)CC[C@H]3C2)CCN1C(=O)N(C)[C@H](C)c1cc(C(F)(F)F)cc(C(F)(F)F)c1,Vd,[3],3.4 L/kg
same,Vd,[4],2 L/kg
same,bioavailability,[5],28%
same,pKb,Substance-P receptor [6],10.5
same,half-life,[7],168 min
same,clearance,[8],25 mL/min/kg
same,clearance,[9],11 mL/min/kg
same,Ki,Substance-P receptor [2],0.0646 nM
same,Kp at 5 min,[10],0.9
same,bioavailability,[11],19%
same,half-life,[12],306 min
COc1ccc(-n2cnnn2)cc1CN[C@H]1CCCN[C@H]1c1ccccc1,IC50,Substance-P receptor [1],0.04 nM
CC(=O)N1CCN([C@H]2CCN(C(=O)N(C)[C@H](C)c3cc(C(F)(F)F)cc(C(F)(F)F)c3)[C@@H](c3ccc(F)cc3C)C2)CC1 [CASOPITANT],Vd,[3],3.2 L/kg
same,bioavailability,[5],34%
same,clearance,[8],37 mL/min/kg
Cc1ccccc1-c1cc(N2CCN(C)CC2)ncc1N(C)C(=O)C(C)(C)c1cc(C(F)(F)F)cc(C(F)(F)F)c1 [NETUPITANT],IC50,Substance-P receptor [1],0.95 nM
Cc1cc(F)ccc1[C@H]1C[C@@H](N2CCN3C(=O)CC[C@H]3C2)CCN1C(=O)N(C)[C@H](C)c1cc(C(F)(F)F)cc(C(F)(F)F)c1 [ORVEPITANT],Ki,Substance-P receptor [13],0.0316 nM
same,Activity,Meriones unguiculatus [14],Dose-dependent effect
same,ED50,Meriones unguiculatus [15],0.07 mg/kg
same,Drug uptake,[16],91 ng/g
same,Vd,[3],3.7 L/kg
same,Vd,[4],2 L/kg
same,Activity,Callithrix jacchus [17],34.9%
same,bioavailability,[5],55%
same,pKb,Substance-P receptor [6],10.3
same,Activity,Callithrix jacchus [18],Dose-dependent effect
same,ED50,Meriones unguiculatus [19],0.09 mg/kg
same,Ki,[20],3.26 µM
same,Ki,[21],940 nM
same,half-life,[7],138 min
same,Ki,[22],4.54 µM
same,ED50,Meriones unguiculatus [23],0.09 mg/kg
same,clearance,[8],29 mL/min/kg
same,Activity,Callithrix jacchus [24],11.8%
same,Occ,Meriones unguiculatus [25],47.8%
same,clearance,[9],6 mL/min/kg
same,Time,Meriones unguiculatus [26],22.1 s
same,Ki,Substance-P receptor [2],0.0631 nM
same,Time,Meriones unguiculatus [27],33.1 s
same,Occ,Meriones unguiculatus [28],74.6%
same,ED50,Meriones unguiculatus [29],3.36 mg/kg
same,Kp at 5 min,[10],1.2
same,ED50,Meriones unguiculatus [30],0.11 mg/kg
same,Activity,Callithrix jacchus [31],36.6%
same,bioavailability,[11],17%
same,Time,Meriones unguiculatus [32],27.3 s
same,Activity,Callithrix jacchus [33],46.4%
same,Activity,Meriones unguiculatus [34],Dose-dependent effect
same,Activity,Meriones unguiculatus [35],Non-toxic
same,half-life,[12],366 min
same,pKi,[36],10.4
same,Occ,Meriones unguiculatus [37],95.2%
same,Ki,[38],2270 nM
same,Kp,[39],1.2
